# Experimental data pooled from the literature.
# Compare with care: the assays were run in different laboratories.
# SLC6A2: Sodium-dependent noradrenaline transporter (SLC6A2, Homo sapiens, UniProt P23975)
# CHEK2 R145W: Serine/threonine-protein kinase Chk2 (CHEK2, Homo sapiens, UniProt O96017, R145W)
# FPR1: fMet-Leu-Phe receptor (FPR1, Homo sapiens, UniProt P21462)
# DNA dC->dU-editing enzyme APOBEC-3B: DNA dC->dU-editing enzyme APOBEC-3B (Homo sapiens, UniProt Q9UH17)
Structure (SMILES),target,test,system,setting,inhibition [%]
Fc1ccc(C(c2ccc(F)cc2)c2nnnn2CCCN2CCC(Cc3ccccc3)CC2)cc1,SLC6A2,"transporter uptake, inhibitor",HEK293,1 µM,39.7
CNC(=O)c1cc(Oc2ccc(NC(=O)Nc3ccc(Cl)c(C(F)(F)F)c3)cc2)ccn1,CHEK2 R145W,"enzyme activity, inhibitor",,10 µM,0
CC(=O)N[C@H]1CSSC[C@@H](C(=O)N[C@H](Cc2c[nH]c3ccccc23)C(N)=O)NC(=O)[C@@H](Cc2ccccc2)NC(=O)[C@H](CCCNC(=N)N)NC1=O,"Melanocortin receptor 4 (MC4R, Homo sapiens, UniProt P32245)","ligand displacement, radioligand",,"10 µM, 40 min",0
Fc1ccc(C(c2ccc(F)cc2)c2nnnn2CCCCN2CCC(CCCc3ccccc3)CC2)cc1,SLC6A2,"transporter uptake, inhibitor",HEK293,1 µM,48
COc1ccccc1-c1c(C(F)(F)F)oc2cc(OC(=O)c3ccccc3)ccc2c1=O,FPR1,"calcium signal, antagonist",,50 µM,90
Cc1ccc(Nc2nccc(N(C)c3ccc4c(C)n(C)nc4c3)n2)cc1S(N)(=O)=O,CHEK2 R145W,"enzyme activity, inhibitor",,0.3 µM,-4
Clc1ccc(C(c2ccccc2)c2nnnn2CCCCN2CCN(CC=Cc3ccccc3)CC2)cc1 (stereo not drawn),SLC6A2,"transporter uptake, inhibitor",HEK293,1 µM,50.4
O=c1c(-c2ccc(O)cc2)coc2c(OC3OC(CO)C(O)C(O)C3O)c(O)ccc12 (stereo not drawn),DNA dC->dU-editing enzyme APOBEC-3B,"enzyme activity, inhibitor, fluorescence",,100 µM,37.5
CC/C(=N\NC(=O)NCc1cccc(O)c1)c1ccc(O)c(C)c1O,"Fibroblast growth factor receptor 4 (FGFR4, Homo sapiens, UniProt P22455, V550E)","enzyme activity, inhibitor",,0.1 µM,1.5
Fc1ccc(C(c2ccc(F)cc2)c2nnnn2CCCCN2CCN(CCCc3ccccc3)CC2)cc1,SLC6A2,"transporter uptake, inhibitor",HEK293,1 µM,86.4
COc1ccccc1-c1c(C)oc2cc(OC(=O)c3ccco3)ccc2c1=O,FPR1,"calcium signal, antagonist",,50 µM,100
Fc1ccc(C(c2ccc(F)cc2)c2nnnn2CCCCN2CCN(Cc3ccccc3)CC2)cc1,SLC6A2,"transporter uptake, inhibitor",HEK293,1 µM,95
O=C(c1ccc(F)cc1)N(Cc1ccccc1)C1CCCCC1,"Cysteinyl leukotriene receptor 1 (CYSLTR1, Homo sapiens, UniProt Q9Y271)",ligand displacement,,10 µM,-7
CCN1CCN(Cc2ccc(NC(=O)c3ccc(C)c(Oc4ccnc5[nH]ccc45)c3)cc2C(F)(F)F)CC1,"Serine/threonine-protein kinase 10 (STK10, Homo sapiens, UniProt O94804)","target engagement in cells, inhibitor, chemoproteomics",A-375,5 µM,-138
O=C(O)C1OC(Oc2cc(O)c3c(=O)cc(-c4ccc(O)cc4)oc3c2)C(O)C(O)C1O (stereo not drawn),DNA dC->dU-editing enzyme APOBEC-3B,"enzyme activity, inhibitor, fluorescence",,100 µM,41.2
COc1ccccc1-c1c(C)oc2cc(OC(=O)c3cccs3)ccc2c1=O,FPR1,"calcium signal, antagonist",,50 µM,100
Clc1ccc(C(c2ccc(Cl)cc2)c2nnnn2CCCCN2CCC(c3ccccc3)CC2)cc1,SLC6A2,"transporter uptake, inhibitor",HEK293,1 µM,34
Cc1oc2cc(OC(=O)c3ccco3)ccc2c(=O)c1-c1nc2ccccc2n1C,FPR1,"calcium signal, antagonist",,50 µM,100
Clc1ccc(C(c2ccc(Cl)cc2)c2nnnn2CCCCN2CCN(Cc3ccccc3)CC2)cc1,SLC6A2,"transporter uptake, inhibitor",HEK293,1 µM,79
CCCCCCc1cc2c(=O)c(-c3nc4ccccc4n3C)c(C)oc2cc1OC(C)=O,FPR1,"calcium signal, antagonist",,50 µM,100
Cc1c(COc2c(F)cc(F)cc2F)c2c(n1C)C(=O)C=C(NCCCN)C2=O,"Ribosyldihydronicotinamide dehydrogenase [quinone] (NQO2, Homo sapiens, UniProt P16083)","cell-free assay, inhibitor",,1 µM,97
